Measured values taken from ChEMBL document CHEMBL1153279, “Antioxidant and antiradical activities of resorcinarene tetranitroxides” (Bioorg Med Chem Lett, 2009).

Assays:
[1] = tested on: Radical scavenging activity; test: Antioxidant activity assessed as [drug]/[DPPH]causing 50% DPPH radical scavenging activity after 5 mins; type: functional
Procedure, shortened: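 DPPH reacted with scavenger at 25 °C in 1.5 mL EtOH plus 0.5 mL 0.2 M acetate buffer (pH 5.5). DPPH started at 50–100 µM and test scavengers at 0.5–25 µM. Percent DPPH scavenging was read after 5 min and plotted against the [scavenger]/[DPPH] ratio. ECR50 is the ratio giving 50% scavenging.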

[2] = Antiradical activity against 2,2'-azobis-amidinopropane-induced linoleic acid peroxidation assessed as ratio of total oxyradical scavenging capacity to Trolox C; type: physicochemical
Procedure, shortened: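 Linoleic acid (0.63 mM) was autoxidized by 1 mM ABAP in 0.05 M phosphate buffer (pH 7.4) with 0.02% Lubrol, in air at 37 °C. Conjugated-diene formation was followed at 234 nm. Inhibitor was added once autoxidation ran at constant rate. Efficiency is expressed relative to Trolox C, with stoichiometric factors taken from lag-time ratios and Trolox n set at 2.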

Compound | Activity [1] | Ratio [2]
Oc1cccc(O)c1 [RESORCINOL] | 0.29 | 1.7
CC1(C)CC(O)CC(C)(C)N1[O] [TEMPOL] | 64 | 0.4
